Results from publication PMC9588738 (Cancer research, 2022).

Tests used:
[1] = tested on: PELP1-shRNA expressing ZR75 cells; assay: MTT cell viability assay, PELP1 knockdown cells; type: cell-based, human; settings: PELP1 knockdown vs control
[2] = tested on: ZR75-PELP1 and MCF7-PELP1 cells; assay: QCM chemotaxis cell migration assay; type: cell-based, human; settings: 10 μM, 12 hours
ZR75-PELP1 cells = assay: MTT cell viability assay, ZR75-PELP1 cells; type: cell-based, human
Summary of the method: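 ZR75-PELP1 cells were treated with peptide every 3 days, and MTT absorbance was read at day 7 (n=3). A screen compared ZR75 with ZR75-PELP1 cells.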

PELP1 [3] = target: T1, PELP1 (Homo sapiens, UniProt Q8IZL8); assay: PELP1 degradation by Western blotting; type: cell-based; settings: MCF7 cells, MG132 5 μM
Summary of the method: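 ZR75 and MCF7 cells were exposed to graded test-compound concentrations for 24 h. For the proteasome arm, MCF7 cells received small molecule (10 μM, 4 and 6 h) or peptide (10 μM, 7 h), each ± MG132 (5 μM). Lysis used NP-40/Triton X-100 buffer with protease/phosphatase inhibitors and NEM. PELP1 was normalized to loading control, relative to untreated.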
Target sequence in this assay (Q8IZL8 whole entry): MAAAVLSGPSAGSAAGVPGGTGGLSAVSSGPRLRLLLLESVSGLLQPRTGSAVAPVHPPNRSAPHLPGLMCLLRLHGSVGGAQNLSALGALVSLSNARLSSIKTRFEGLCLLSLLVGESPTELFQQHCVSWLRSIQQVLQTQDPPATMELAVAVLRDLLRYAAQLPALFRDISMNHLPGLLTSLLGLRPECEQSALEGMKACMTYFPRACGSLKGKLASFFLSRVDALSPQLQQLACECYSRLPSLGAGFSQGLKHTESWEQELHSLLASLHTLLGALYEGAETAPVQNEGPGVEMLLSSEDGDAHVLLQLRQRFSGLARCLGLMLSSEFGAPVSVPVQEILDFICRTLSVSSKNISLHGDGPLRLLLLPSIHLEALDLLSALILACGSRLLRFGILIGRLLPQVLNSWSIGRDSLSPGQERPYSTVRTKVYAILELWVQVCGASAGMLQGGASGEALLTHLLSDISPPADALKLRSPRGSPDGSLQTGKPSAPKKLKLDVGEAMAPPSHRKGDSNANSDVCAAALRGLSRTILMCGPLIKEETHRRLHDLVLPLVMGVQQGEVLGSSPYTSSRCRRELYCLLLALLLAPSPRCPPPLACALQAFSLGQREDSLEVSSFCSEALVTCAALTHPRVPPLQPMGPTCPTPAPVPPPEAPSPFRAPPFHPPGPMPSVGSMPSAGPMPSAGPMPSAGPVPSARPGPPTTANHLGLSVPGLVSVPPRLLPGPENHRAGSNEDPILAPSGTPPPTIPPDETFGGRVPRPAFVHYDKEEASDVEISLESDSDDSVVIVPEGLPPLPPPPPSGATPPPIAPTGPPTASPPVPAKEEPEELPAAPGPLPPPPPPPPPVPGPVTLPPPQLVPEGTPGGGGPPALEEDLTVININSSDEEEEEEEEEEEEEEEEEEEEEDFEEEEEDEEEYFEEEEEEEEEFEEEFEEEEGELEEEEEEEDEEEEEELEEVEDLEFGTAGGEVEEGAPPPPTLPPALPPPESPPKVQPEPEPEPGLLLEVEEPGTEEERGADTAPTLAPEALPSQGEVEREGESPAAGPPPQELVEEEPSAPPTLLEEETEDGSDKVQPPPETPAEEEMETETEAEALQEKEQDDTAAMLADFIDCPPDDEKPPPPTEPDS

[4] = tested on: MCF7-TamR and MCF7-LTLT BC model cells; assay: Cell viability of therapy-resistant cells treated with PIP1; type: cell-based, human; settings: 7 days
PELP1 [5] = target: T1, PELP1; assay: Biotin-Avidin pull-down assays; type: binding; settings: Biotin-tagged peptides, ZR75 nuclear lysate
Target sequence in this assay (Q8IZL8 2-1130): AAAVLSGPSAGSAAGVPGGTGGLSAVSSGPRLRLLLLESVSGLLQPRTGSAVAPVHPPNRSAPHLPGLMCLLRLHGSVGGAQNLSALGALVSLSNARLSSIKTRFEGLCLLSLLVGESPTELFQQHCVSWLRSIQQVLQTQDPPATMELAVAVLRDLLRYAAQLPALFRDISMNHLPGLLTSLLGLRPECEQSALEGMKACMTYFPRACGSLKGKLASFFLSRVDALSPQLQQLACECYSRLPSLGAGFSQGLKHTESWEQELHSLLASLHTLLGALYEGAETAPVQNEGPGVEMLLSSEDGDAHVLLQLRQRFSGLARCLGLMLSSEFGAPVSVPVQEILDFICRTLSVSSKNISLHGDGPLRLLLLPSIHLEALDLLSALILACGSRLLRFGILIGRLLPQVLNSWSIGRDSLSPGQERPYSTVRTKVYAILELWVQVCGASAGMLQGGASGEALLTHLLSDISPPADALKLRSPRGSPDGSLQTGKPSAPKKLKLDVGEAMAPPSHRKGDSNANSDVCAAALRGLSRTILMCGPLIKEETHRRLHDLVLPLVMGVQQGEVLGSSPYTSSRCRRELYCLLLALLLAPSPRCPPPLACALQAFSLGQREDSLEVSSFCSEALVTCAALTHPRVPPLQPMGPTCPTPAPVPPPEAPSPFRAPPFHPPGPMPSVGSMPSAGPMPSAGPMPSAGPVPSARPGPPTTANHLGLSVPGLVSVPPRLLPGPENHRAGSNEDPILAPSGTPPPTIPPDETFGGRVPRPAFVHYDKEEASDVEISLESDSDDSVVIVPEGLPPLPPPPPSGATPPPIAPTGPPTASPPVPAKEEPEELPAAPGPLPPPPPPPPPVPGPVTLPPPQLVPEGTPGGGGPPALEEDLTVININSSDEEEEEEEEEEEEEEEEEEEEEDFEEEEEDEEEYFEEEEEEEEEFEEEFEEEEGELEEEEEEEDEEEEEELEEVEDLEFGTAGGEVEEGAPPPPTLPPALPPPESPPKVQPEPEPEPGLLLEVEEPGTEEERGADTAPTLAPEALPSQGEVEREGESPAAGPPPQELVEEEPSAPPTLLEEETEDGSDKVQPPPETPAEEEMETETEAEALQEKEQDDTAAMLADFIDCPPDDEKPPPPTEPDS

[6] = tested on: E2 mediated ERE reporter activation; assay: ERE-luciferase reporter assay; type: cell-based, human; settings: ZR75-PELP1 (PIP1) or ZR75 (SMIP34) cells

Substance: PIP1: PELP1 inhibiting peptide with TAT signal; TAT-PIP1: GRKKRRQRRRGGMVEFRWSCPGRRKAKA (not fully specified; left off: Gal4 activation domain, end not stated, kept)
- activity when PELP1 is knocked down [1]: substantially reduced the activity of PIP1
- cell migration [2]: significant decrease in the cell migration
- comparison of activity between hits in MTT assays (ZR75-PELP1 cells): more efficient anti-proliferative activity than PIP2
- effect on PELP1-mediated proliferation (ZR75-PELP1 cells; TAT-tagged peptides every 3 days, read at 7 days): significantly inhibited PELP1-mediated proliferation
- PELP1 degradation in presence of proteasome inhibitor MG132 (PELP1 [3]): attenuated PIP1 mediated degradation of PELP1
- effect on cell viability of therapy-resistant cells [4]: significantly reduced the cell viability
- relative affinity to bind PELP1 (peptide pull-down) (PELP1 [5]): higher affinity to bind to PELP1 than PIP2
- E2 induced ERE reporter activity [6]: significantly decreased E2 mediated ERE reporter activation
